Key:
[1] = Inhibition of Influenza B virus (B/Shanghai/361/2002(Yamagata)) neuraminidase after 30 mins by fluorescence analysis
Outline: (§1)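 Virus NA source was mixed with compound in 32.5 mM MES-NaOH pH 6.5 with 4 mM CaCl2 and preincubated 10 min at room temperature. Reaction ran 30 min at room temperature with 100 μM (final) 4-MU-NANA. Fluorescence was read at ex 360/em 460 nm, in triplicate. IC50 came from linear regression of residual activity against log concentration, using concentrations giving 10–90% residual activity.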

[2] = target: T1, Neuraminidase (Influenza A virus, UniProt B4URF0); assay: Inhibition of Influenza A virus (A/Puerto Rico/8/1934(H1N1)) neuraminidase after 30 mins by fluorescence analysis
[3] = target: T1, Neuraminidase; assay: Inhibition of Influenza A virus (A/Wellington/1/2004(H3N2)) neuraminidase after 30 mins by fluorescence analysis
[4] = Inhibition of Influenza B virus (B/Aichi/3/2006(Victoria)) neuraminidase after 30 mins by fluorescence analysis; outline: as §1
[5] = Inhibition of Influenza B virus (B/Saitama/01/2005(Yamagata)) neuraminidase after 30 mins by fluorescence analysis; outline: as §1
[6] = Inhibition of Influenza B virus (B/Yamagata/398/2003(Victoria)) neuraminidase after 30 mins by fluorescence analysis; outline: as §1
[7] = Inhibition of Influenza B virus (B/Yamagata/1/2005(Yamagata)) neuraminidase after 30 mins by fluorescence analysis; outline: as §1
[8] = Inhibition of Influenza B virus (B/Shiga/31/2002(Yamagata)) neuraminidase after 30 mins by fluorescence analysis; outline: as §1
[9] = target: T1, Neuraminidase; assay: Inhibition of Influenza A virus (A/seal/Massachusetts/1/1980(H7N7)) neuraminidase after 30 mins by fluorescence analysis
[10] = Inhibition of Influenza B virus (B/Saitama/01/2006(Victoria)) neuraminidase after 30 mins by fluorescence analysis; outline: as §1
[11] = Inhibition of Influenza B virus (B/Sapporo/29/2005(Yamagata)) neuraminidase after 30 mins by fluorescence analysis; outline: as §1
[12] = Inhibition of Influenza B virus (B/Tokushima/1/2003(Victoria)) neuraminidase after 30 mins by fluorescence analysis; outline: as §1
[13] = target: T1, Neuraminidase; assay: Inhibition of Influenza A virus (A/Okinawa/42/2004(H1N1)) neuraminidase after 30 mins by fluorescence analysis
[14] = Inhibition of Influenza B virus (B/Brisbane/32/2002(Victoria) neuraminidase after 30 mins by fluorescence analysis; outline: as §1
[15] = target: T1, Neuraminidase; assay: Inhibition of Influenza A virus (A/duck/Ukraine/1/1963(H3N8)) neuraminidase after 30 mins by fluorescence analysis
[16] = target: T1, Neuraminidase; assay: Inhibition of Influenza A virus (A/duck/Alberta/60/1976(H12N5)) neuraminidase after 30 mins by fluorescence analysis
[17] = target: T1, Neuraminidase; assay: Inhibition of Influenza A virus (A/New Caledonia/20/1999(H1N1)) neuraminidase after 30 mins by fluorescence analysis
[18] = target: T1, Neuraminidase; assay: Inhibition of Influenza A virus (A/Yamagata/2/2002(H3N2)) neuraminidase after 30 mins by fluorescence analysis

T1 sequence (B4URF0 whole entry): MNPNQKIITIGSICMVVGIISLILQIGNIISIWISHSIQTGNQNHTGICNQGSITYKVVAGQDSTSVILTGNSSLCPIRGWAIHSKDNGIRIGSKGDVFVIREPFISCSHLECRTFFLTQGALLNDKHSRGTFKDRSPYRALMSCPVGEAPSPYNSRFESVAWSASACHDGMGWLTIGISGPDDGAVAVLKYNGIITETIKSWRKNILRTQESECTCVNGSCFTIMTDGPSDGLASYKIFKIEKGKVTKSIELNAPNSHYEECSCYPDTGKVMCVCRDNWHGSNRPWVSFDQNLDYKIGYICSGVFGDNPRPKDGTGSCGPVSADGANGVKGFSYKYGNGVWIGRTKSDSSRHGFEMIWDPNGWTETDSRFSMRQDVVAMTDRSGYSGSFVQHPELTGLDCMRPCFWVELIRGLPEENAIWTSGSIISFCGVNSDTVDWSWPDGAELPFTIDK

**Q.** What does the source list for `CCCCCCCC(=O)OC[C@@H](O)[C@@H](OC)[C@@H]1OC(C(=O)O)=C[C@H](NC(=N)N)[C@H]1NC(C)=O` [LANINAMIVIR OCTANOATE]?
**A.** IC50 [1]: 6.66 µM; IC50 [2]: 0.931 µM; IC50 [3]: 0.157 µM; IC50 [4]: 13.8 µM; IC50 [5]: 3.61 µM; IC50 [6]: 12.4 µM; IC50 [7]: 3.63 µM; IC50 [8]: 10.5 µM; IC50 [9]: 0.142 µM; IC50 [10]: 45.5 µM; IC50 [11]: 3.6 µM; IC50 [12]: 13.8 µM; IC50 [13]: 0.631 µM; IC50 [14]: 9.89 µM; IC50 [15]: 1.05 µM; IC50 [16]: 1.14 µM; IC50 [17]: 0.666 µM; IC50 [18]: 0.0466 µM
